The text below walks through data of paper PMC5733704 (Bioorganic & medicinal chemistry, 2017).

Values after ≈ are worked out from the molar mass of the structure shown. “Also recorded” adds a separate entry of the source.

The target of one test is T1, SaFabI (Staphylococcus aureus, UniProt Q6GI75).
T1 sequence (Q6GI75 1-256): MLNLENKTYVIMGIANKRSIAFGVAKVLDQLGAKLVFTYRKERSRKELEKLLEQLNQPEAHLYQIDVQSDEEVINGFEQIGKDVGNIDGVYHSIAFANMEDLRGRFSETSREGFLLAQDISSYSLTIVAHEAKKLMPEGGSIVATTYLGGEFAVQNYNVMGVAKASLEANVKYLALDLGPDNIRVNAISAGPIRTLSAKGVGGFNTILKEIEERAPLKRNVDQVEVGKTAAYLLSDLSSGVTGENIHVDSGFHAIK
Description: SaFabI enzyme inhibition, NADPH fluorescence IC50 assay. It is filed as biochemical. Conditions: for fold less potent than compound 8 (SaFabI IC50): relative to compound 8; for fold improvement in SaFabI IC50 compared to compound 1: relative to compound 1. The essentials: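 NADPH fluorescence was read at 340/460 nm. Test compound ranged 0.4 nM–200 μM. Percent inhibition came from 10-min slopes versus DMSO control. At least two independent runs, each in duplicate. Interference was checked before substrate addition.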

The subject of test [1] is A. baumannii strain 2208. Description: Checkerboard MIC with colistin against A. baumannii strain 2208. The test is classed as cell-based.
Another test concerns the target AbFabI (Acinetobacter baumannii, UniProt A0ABX6CD96). The test can be described thus: AbFabI enzyme inhibition, NADH fluorescence IC50 assay. It is filed as biochemical. Conditions: for IC50: IC50 against AbFabI, 200 nM AbFabI, 300 μM crotonyl-CoA, 200 μM NADH; for fold higher AbFabI IC50 than compound 23: relative to compound 23.
Another test deals with MDR A. baumannii. Description: Checkerboard MIC with colistin against MDR A. baumannii. It is filed as cell-based.
The subject of test [2] is S. aureus strain RN4220 overexpressing SaFabI. The test can be described thus: MIC, microbroth dilution, S. aureus RN4220 overexpressing SaFabI. The test is classed as cell-based. Conditions: versus native strain RN4220; 4-fold or higher indicates on-target. Background: Dilution methods test growth across graded concentrations, often in twofold steps.
Test [3] relates to E. coli strain BW25113 ΔTolC. The test can be described thus: MIC, microbroth dilution, E. coli efflux pump mutant. It is filed as cell-based. The conditions noted are these: Escherichia coli, BW25113, read-out: MIC E. coli TolC- strain, in μM.
Test [4] has as its system A. baumannii strain 2208. The test can be described thus: Checkerboard MIC with polymixin B nonapeptide against A. baumannii strain 2208. It is filed as cell-based.
Another test has as its system S. aureus. Description: MIC against S. aureus, stated across the strains tested. The test is classed as cell-based. The conditions noted are these: Staphylococcus aureus, read-out: MIC in S. aureus (across strains tested), in μM.
The test system of test [5] is S. aureus strain RN4220 overexpressing SaFabI. Conditions: control; cited from earlier work.

Regarding `COc1ccc(C2CCN(C(=O)Cc3ccccc3Cl)C2)cc1` (stereo not drawn) [Compound 9], the “fold less potent than compound 8 (SaFabI IC50)” value on SaFabI came out at 25 fold.

Regarding `COc1ccccc1C1CCN(C(=O)Cc2cccc(F)c2F)C1` (stereo not drawn) [Compound 5], the “fold less potent than compound 8 (SaFabI IC50)” value on SaFabI was determined as 6 fold.

The IC50 is the concentration needed to halve the response being measured. Low readings indicate inhibition by little substance, high ones a need for much substance. Consider `COc1ccccc1C1CCN(C(=O)Cc2c(F)cccc2F)C1` (stereo not drawn) [Compound 7], for which the “fold poorer SaFabI inhibitory activity compared to compound 6” value on SaFabI (relative to compound 6) is approximately 3 fold. Further, the “fold less potent than compound 8 (SaFabI IC50)” value on SaFabI was determined as 11 fold. Further, in the test with A. baumannii strain 2208 [1], the Effect result is recorded as “excellent synergy”. Further, the half-maximal inhibitory concentration (IC50) on AbFabI was less than 10 µM.

For `COc1ccccc1C1CCN(C(=O)/C=C/c2ccc(NC(C)=O)cc2)C1` (stereo not drawn) [Compound 29], on SaFabI, the “SaFabI enzyme inhibitory activity (in words)” value is given as “complete loss in enzyme inhibitory activity”. Moreover, at AbFabI, the “AbFabI enzyme inhibitory activity (in words)” value is “complete loss in enzyme inhibitory activity”.

Regarding `COc1ccccc1C1CCN(C(=O)Cc2ccccc2Cl)C1` (stereo not drawn) [Compound 8], in the test with MDR A. baumannii, the Effect result is recorded as “Synergy”. The same compound registered an IC50 against AbFabI of less than 10 µM.

Turning to `O=C(Cc1c(F)cccc1F)N1CCC(c2ccccc2)C1` (stereo not drawn) [Compound 6], the “fold improvement in SaFabI IC50 compared to compound 1” value at SaFabI is reported as 5 fold. Besides, the IC50 against AbFabI is less than 10 µM.

Consider `O=C(N[C@H](CO)[C@H](O)c1ccc([N+](=O)[O-])cc1)C(Cl)Cl` [chloramphenicol], for which the “fold increase in MIC with S. aureus strain overexpressing SaFabI” value in [2] was “remained unchanged”.

A word on the MIC: it is the lowest concentration that inhibits growth of the organism. Regarding `COc1ccccc1C1CCN(C(=O)/C=C/c2ccc(NC(C)=O)nc2)C1` (stereo not drawn) [Compound 24], the minimal inhibitory concentration (MIC) in test [3] came to 2 µM (≈ 0.731 µg/mL). The Effect result in the test on A. baumannii strain 2208 [4] and with MDR A. baumannii was “Synergy” throughout. For the same compound, the IC50 against AbFabI was less than 10 µM.

`CN(C)[C@@H]1C(O)=C(C(N)=O)C(=O)[C@@]2(O)C(O)=C3C(=O)c4c(O)cccc4[C@@](C)(O)[C@H]3C[C@@H]12` [tetracycline]: in [2], the “fold increase in MIC with S. aureus strain overexpressing SaFabI” value was “remained unchanged”.

On to `CC(C)S(=O)(=O)c1ccc(CC(=O)N2CCC(c3ccc4c(c3)OCO4)C2)cc1` (stereo not drawn) [Compound 22], for which the “SaFabI enzyme inhibitory activity (in words)” value at SaFabI is given as “not tolerated”. On AbFabI, the “AbFabI enzyme inhibitory activity (in words)” value is reported as “loss in activity”.

In the case of `CC[C@H]1OC(=O)[C@H](C)[C@@H](O[C@H]2C[C@@](C)(OC)[C@@H](O)[C@H](C)O2)[C@H](C)[C@@H](O[C@@H]2O[C@H](C)C[C@H](N(C)C)[C@H]2O)[C@](C)(O)C[C@@H](C)C(=O)[C@H](C)[C@@H](O)[C@]1(C)O` [erythromycin], in test [2], the “fold increase in MIC with S. aureus strain overexpressing SaFabI” value is “remained unchanged”.

As to `CC(=O)Nc1ccc(/C=C/C(=O)N2CCC(c3ccccc3)C2)cn1` (stereo not drawn) [Compound 23], in the test with A. baumannii strain 2208 [1], the Effect entry is “did not show synergistic behavior; also recorded: No synergy”.

Turning to `O=C(Cc1ccccc1Cl)N1CCC(c2ccccc2)C1` (stereo not drawn) [Compound 1], the Effect entry in the test on A. baumannii strain 2208 [4] and in the test on MDR A. baumannii was “Synergy” in each case. Further, the half-maximal inhibitory concentration (IC50) at AbFabI was less than 10 µM. For the same compound, the minimum inhibitory concentration (MIC) in the test on S. aureus was 42 to 84 µM (≈ 12.6 to 25.2 µg/mL).

On to `COc1ccccc1C1CCN(C(=O)Cc2ccccc2F)C1` (stereo not drawn) [Compound 3], for which, on SaFabI, the “fold less potent than compound 8 (SaFabI IC50)” value is given as 9 fold.

`CC(=O)Nc1ccc(/C=C/C(=O)N2CCC(c3nccs3)C2)cn1` (stereo not drawn) [Compound 27]: the Effect entry in the test with A. baumannii strain 2208 [1] is reported as “did not show synergistic behavior; also recorded: No synergy”. The “fold higher AbFabI IC50 than compound 23” value on AbFabI is 15 to 40 fold.

Turning to `CC(=O)Nc1ccc(/C=C/C(=O)N2CCC(c3ccccn3)C2)cn1` (stereo not drawn) [Compound 28], in the test with A. baumannii strain 2208 [1], the Effect result is on record as “did not show synergistic behavior; also recorded: No synergy”. For the same compound, the “fold higher AbFabI IC50 than compound 23” value on AbFabI is 15 to 40 fold.

For `O=C(Cc1cccc(F)c1F)N1CCC(c2ccccc2)C1` (stereo not drawn) [Compound 4], at AbFabI, the IC50 was less than 10 µM.

As for `O=C(Cc1ccccc1F)N1CCC(c2ccccc2)C1` (stereo not drawn) [Compound 2], the “fold improvement in SaFabI IC50 compared to compound 1” value at SaFabI is 2 fold. Also, the concentration for half-maximal inhibition (IC50) at AbFabI was less than 10 µM.

Consider `O=C(Cc1ccccc1Cl)N1CCC(c2nccs2)C1` (stereo not drawn) [Compound 11], for which, in the test on A. baumannii strain 2208 [1], the Effect result is “did not show synergistic behavior; also recorded: No synergy”.

Regarding `O=C(Cc1ccccc1Cl)N1CCC(c2ccccn2)C1` (stereo not drawn) [Compound 10], the Effect result with A. baumannii strain 2208 [1] is reported as “did not show synergistic behavior; also recorded: No synergy/Synergy”.

As to `CN[C@@H]1[C@H](O[C@H]2[C@H](O[C@H]3[C@H](O)[C@@H](O)[C@H](N=C(N)N)[C@@H](O)[C@@H]3N=C(N)N)O[C@@H](C)[C@]2(O)C=O)O[C@@H](CO)[C@H](O)[C@H]1O` [streptomycin], the “fold increase in MIC with S. aureus strain overexpressing SaFabI” value in test [2] was “remained unchanged”.

For `CC(=O)Nc1ccc(/C=C/C(=O)N2CCC(c3ccc4c(c3)OCO4)C2)cn1` (stereo not drawn) [Compound 26], the Effect result in the test with A. baumannii strain 2208 [1] is given as “did not show synergistic behavior; also recorded: No synergy”.

Turning to `Oc1cc(Cl)ccc1Oc1ccc(Cl)cc1Cl` [triclosan], in [5], the “fold increase in MIC with S. aureus strain overexpressing FabI” value was 8 fold.

`O=C(Cc1ccccc1Cl)N1CCC(c2ccc3c(c2)OCO3)C1` (stereo not drawn) [Compound 12]: the Effect entry in the test with MDR A. baumannii was “Synergy”. Besides, the IC50 on AbFabI is less than 10 µM. For the same compound, on AbFabI (relative to compound 1), the “fold change in AbFabI IC50 compared to compound 1” value fell in the range of 2 to 3 fold.
